The test system of assay [1] is SNU-398. The assay can be described thus: Growth inhibition of human SNU398 cells after 48 hrs. The format is functional. Conditions: SNU-398, 48 h. The method in brief:
(§1)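 Cells (ATCC-sourced) exposed to compound for 48 h at 37 °C; CellTiter-Glo reagent added, mixed by agitation, incubated 10–15 min at room temperature, luminescence read. GI50 taken as concentration giving 50% inhibition of cell growth.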

Assay [2] has as its system HCT-116. Kind of assay: Growth inhibition of human HCT116 cells after 48 hrs. Conditions: HCT-116, 48 h. The format is functional. The gist of the method:
as §1

For assay [3], the system named is SNU-398. Kind of assay: Induction of apoptosis in human SNU398 cells assessed as caspase activation after 24 hrs by HTS assay. The format is functional, cell-based. Conditions: SNU-398, 24 h. The gist of the method: (§2)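 Proprietary cell- and caspase-based HTS assay in ATCC-sourced cells; EC50 values given as mean ± SEM of three or more experiments.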
Assay [4] deals with T47D. Kind of assay: Induction of apoptosis in human T47D cells assessed as caspase activation after 24 hrs by HTS assay. Type of assay: functional, cell-based. The gist of the method: as §2
Assay [5] relates to HCT-116. The assay can be described thus: Induction of apoptosis in human HCT116 cells assessed as caspase activation after 24 hrs by HTS assay. The following applies: HCT-116, 24 h. Type of assay: functional, cell-based. The gist of the method: as §2
Assay [6] concerns T47D. The assay can be described thus: Growth inhibition of human T47D cells after 48 hrs. The format is functional. The gist of the method: as §1
Another assay has as its system MCF7. Kind of assay: Cell cycle arrest in human MCF7 cells by accumulation at G2/M phase. Type of assay: functional, cell-based.
A short description of assay [7]: Inhibition of tubulin polymerization.

Active and inactive are the calls of the source. The rule behind the calls is not given here.

This note sets out measurements from ChEMBL document CHEMBL1140741, “Discovery of 4-aryl-4H-chromenes as a new series of apoptosis inducers using a cell- and caspase-based high throughput screening assay. 4. Structure-activity relationships of N-alkyl substituted pyrrole fused at the 7,8-positions” (J Med Chem, 2008).

As to `Cc1cncc(C2C(C#N)=C(N)Oc3c2ccc2c3ccn2C)c1` (stereo not given), the GI50 with SNU-398 [1] is 2 nM; in the assay on HCT-116 [2] it was 3 nM; with T47D [6] it was 8 nM. The EC50 with SNU-398 [3] was 2 nM; in the assay on T47D [4], 3 nM; with HCT-116 [5], 3 nM.

With `CC(=O)O[C@H]1C(=O)[C@@]2(C)[C@H]([C@H](OC(=O)c3ccccc3)[C@]3(O)C[C@H](OC(=O)[C@H](O)[C@@H](NC(=O)c4ccccc4)c4ccccc4)C(C)=C1C3(C)C)[C@]1(OC(C)=O)CO[C@@H]1C[C@@H]2O` [PACLITAXEL], the EC50 in the assay on SNU-398 [3] came to 11 nM; in the assay on T47D [4], 36 nM; in the assay on HCT-116 [5] it was 24 nM.

Regarding `COc1cccc(C2C(C#N)=C(N)Oc3c2ccc2c3ccn2C)c1` (stereo not given), the figures for the EC50 in the assay on SNU-398 [3], with T47D [4] and in the assay on HCT-116 [5] were 5 nM, 6 nM and 7 nM, respectively.

For the molecule `COc1cc2c(c(OC)c1OC)-c1ccc(OC)c(=O)cc1[C@@H](NC(C)=O)CC2` [COLCHICINE], the EC50 in the assay on SNU-398 [3] came out at 4 nM; with HCT-116 [5], 15 nM. Also, the GI50 in the assay with T47D [6] stood at 7 nM.

Take `COc1cc(C2C(C#N)=C(N)Oc3c2ccc2c3ccn2C)cc(OC)c1OC` (stereo not given): the EC50 with SNU-398 [3] worked out at 3 nM; in the assay on T47D [4], 4 nM; in the assay with HCT-116 [5], 6 nM.

Regarding `COc1cc(C2C(C#N)=C(N)Oc3c2ccc2c3CCN2C)cc(Br)c1OC` (stereo not given), the GI50 in the assay on SNU-398 [1] was determined as 1 nM; in the assay with HCT-116 [2], 4 nM; with T47D [6], 7 nM. Moreover, the EC50 in the assay on SNU-398 [3] was 1 nM; with T47D [4], 2 nM; in the assay on HCT-116 [5] it was 4 nM.

In the case of `CCn1ccc2c3c(ccc21)C(c1cc(Br)c(OC)c(OC)c1)C(C#N)=C(N)O3` (stereo not given), the concentration for a half-maximal effect (EC50) with SNU-398 [3] stood at 25 nM; in the assay on T47D [4], 39 nM; with HCT-116 [5] it was 44 nM.

As for `COc1cncc(C2C(C#N)=C(N)Oc3c2ccc2c3ccn2C)c1` (stereo not given), the EC50 with SNU-398 [3], with T47D [4] and in the assay on HCT-116 [5] was 3 nM each time.

On to `COc1cc(C2C(C#N)=C(N)Oc3c2ccc2c3ncn2C)cc(Br)c1OC` (stereo not given), for which the EC50 in the assay on SNU-398 [3] was found to be 3 nM; in the assay with T47D [4], 4 nM; with HCT-116 [5], 5 nM.

As to `COc1cc(C2C(C#N)=C(N)Oc3c2ccc2cc[nH]c32)cc(Br)c1OC` (stereo not given), the EC50 in the assay with SNU-398 [3] was 86 nM; in the assay with T47D [4], 16 nM; with HCT-116 [5], 69 nM.

As to `COc1cc(OC)cc(C2C(C#N)=C(N)Oc3c2ccc2c3ccn2C)c1` (stereo not given), the EC50 in the assay with SNU-398 [3] came to 3 nM; with T47D [4], 5 nM; with HCT-116 [5], 6 nM.

Turning to `COc1cc(C2C(C#N)=C(N)Oc3c2ccc2c3ccn2CO)cc(Br)c1OC` (stereo not given), the figures for the GI50 in the assay with SNU-398 [1], in the assay with HCT-116 [2] and in the assay with T47D [6] were 1 nM, 4 nM and 2 nM, respectively. Also, the EC50 in the assay on SNU-398 [3] is 2 nM; in the assay with T47D [4], 3 nM; with HCT-116 [5], 3 nM.

As for `COc1cc(C2C(C#N)=C(N)Oc3c2ccc2c3ccn2C)cc2c1OCO2` (stereo not given), the figures for the EC50 in the assay on SNU-398 [3], with T47D [4] and with HCT-116 [5] were 12 nM, 17 nM and 15 nM, respectively.

On to `COc1cc(C2C(C#N)=C(N)Oc3c2ccc2[nH]ccc32)cc(Br)c1OC` (stereo not given), for which the GI50 stood at 14 nM in the assay with SNU-398 [1], 20 nM in the assay with HCT-116 [2] and 8 nM with T47D [6]. The EC50 in the assay on SNU-398 [3] worked out at 15 nM; in the assay with T47D [4], 5 nM; in the assay with HCT-116 [5] it was 14 nM.

In the case of `COc1cc(C2C(C#N)=C(N)Oc3c2ccc2[nH]c(C)cc32)cc(Br)c1OC` (stereo not given), the values for the EC50 with SNU-398 [3], with T47D [4] and with HCT-116 [5] were 27 nM, 30 nM and 54 nM, respectively.

On to `CC[C@]1(O)C[C@H]2CN(CCc3c([nH]c4ccccc34)[C@@](C(=O)OC)(c3cc4c(cc3OC)N(C=O)[C@H]3[C@@](O)(C(=O)OC)[C@H](OC(C)=O)[C@]5(CC)C=CCN6CC[C@]43[C@@H]65)C2)C1` [VINCRISTINE], for which the values for the EC50 with SNU-398 [3], with T47D [4] and in the assay on HCT-116 [5] were 12 nM, 43 nM and 58 nM, respectively.

For `COc1cc(C2C(C#N)=C(N)Oc3c2ccc2ccn(C)c32)cc(Br)c1OC` (stereo not given), the concentration for a half-maximal effect (EC50) was 130 nM in the assay with SNU-398 [3], 150 nM in the assay on T47D [4] and 170 nM in the assay on HCT-116 [5].

On to `COc1cc(C2C(C#N)=C(N)Oc3c2ccc2c3ccn2C)cc(Br)c1OC` (stereo not given), for which the figures for the GI50 in the assay with SNU-398 [1], in the assay with HCT-116 [2] and with T47D [6] were 0.2 nM, 1.4 nM and 0.3 nM, respectively. Also, the EC50 was found to be 2 nM with SNU-398 [3], 2 nM with T47D [4] and 3 nM in the assay on HCT-116 [5]. Also, the outcome in the assay on MCF7 was Active. In assay [7], the IC50 came to 900 nM.

For `CC[C@]1(O)C[C@@H]2CN(CCc3c([nH]c4ccccc34)[C@@](C(=O)OC)(c3cc4c(cc3OC)N(C)[C@H]3[C@@](O)(C(=O)OC)[C@H](OC(C)=O)[C@]5(CC)C=CCN6CC[C@]43[C@@H]65)C2)C1` [VINBLASTINE], the EC50 in the assay with SNU-398 [3] came out at 38 nM; in the assay on T47D [4], 43 nM; with HCT-116 [5], 44 nM. The GI50 in the assay on T47D [6] is 7 nM.
